Assay results gathered from unrelated publications.
Protocols differ between the studies behind these lines.

SMILES | assay | test system | setting | quantity | result
COC1=CC(c2ccc[nH]2)=N/C1=C\c1cc(Cc2ccc(OC(F)(F)F)cc2)c(C)[nH]1.Cl | – | male CD-1 mouse, liver | oral, 40 mg/kg, single dose | MRT(0-t) | 34.8 h
Cc1nc2ccc(OCc3ccc(C(F)(F)F)cc3)cc2[nH]1 | – | male BALB/c mouse, plasma | intravenous, 1 mg/kg | MRT(0-inf) | 1.54 h
NCc1cc2c(cc1F)C(=O)N(C1CCC(=O)NC1=O)C2 (stereo not drawn) | – | male cynomolgus monkey, plasma | oral, 0.3 mg/kg | AUC(0-inf) | 5.5 ng·h/mL
CCCCCCOc1ccc2c(=O)c3c([nH]c2c1)CCCC3 | metabolic stability | human, liver microsomes | 1 µM, pH 7.4 | half-life | 0.25 h
CC[C@H](C)[C@H](NC(=O)[C@@H]1CCCN1C(=O)CNC(=O)[C@H](Cc1ccccc1)NC(=O)[C@H](CC(N)=O)NC(=O)[C@H](CC(N)=O)NC(=O)[C@H](CO)NC(=O)[C@H](CO)NC(=O)[C@H](Cc1c[nH]cn1)NC(=O)[C@H](CCCNC(=N)N)NC(=O)[C@H](CC(C)C)NC(=O)[C@H](Cc1ccccc1)NC(=O)[C@H](CCC(=O)O)NC(=O)[C@H](C)NC(=O)[C@H](CC(C)C)NC(=O)[C@H](CCCNC(=N)N)NC(=O)[C@H](CCC(N)=O)NC(=O)[C@@H](NC(=O)[C@H](C)NC(=O)[C@@H]1CSSC[C@H](NC(=O)[C@H](CCCCN)NC(=O)CC[C@H](NC(=O)CCCCCCCCCCCCCCCCCCC(=O)O)C(=O)O)C(=O)N[C@@H](CC(N)=O)C(=O)N[C@@H]([C@@H](C)O)C(=O)N[C@@H](C)C(=O)N[C@@H]([C@@H](C)O)C(=O)N1)[C@@H](C)O)C(=O)N[C@@H](CC(C)C)C(=O)N1CCC[C@H]1C(=O)N1CCC[C@H]1C(=O)N[C@H](C(=O)N[C@@H](CC(N)=O)C(=O)N[C@H](C(=O)NCC(=O)N[C@@H](CO)C(=O)N[C@@H](CC(N)=O)C(=O)N[C@H](C(=O)N1CCC[C@H]1C(N)=O)[C@@H](C)O)C(C)C)[C@@H](C)O | – | cynomolgus monkey, plasma | subcutaneous, 20 nmol/kg, single dose | AUC(0-inf) | 39.3 µM·h
COC1=CC(c2ccc[nH]2)=N/C1=C\c1[nH]c(Cc2ccc(OC(F)(F)F)cc2)cc1Cc1ccc(OC(F)(F)F)cc1 | – | male CD-1 mouse, plasma | oral, 40 mg/kg, single dose | MRT(0-t) | 23.1 h
O=c1c2c([nH]c3cc(OCc4ccc(OC(F)(F)F)cc4)ccc13)CCCC2 | metabolic stability | human, liver microsomes | 1 µM, pH 7.4 | half-life | 0.627 h
OCc1nc2ccc(NCc3ccc(C(F)(F)F)cc3)cc2[nH]1 | – | male BALB/c mouse, plasma | oral, 10 mg/kg | MRT(0-inf) | 1.9 h
CCOC(=O)C1=C(CN2CCC[C@@H]2C(=O)Nc2ccc(B(O)O)cc2)NC(c2nccs2)=N[C@H]1c1ccc(F)cc1Br | – | CD-1 mouse, plasma | intravenous, 2 mg/kg | MRT(0-inf) | 0.57 h
